Results from BindingDB's records for doi:10.1021/jm0300835 (Duke University, 2003).

Assays:
[1] = biological target: T1, M-phase inducer phosphatase 2 (Homo sapiens, UniProt P30305); assay: Inhibitory concentration of compound against Cdc25B phosphatase was determined using CDK2-p-TpY/Cyclin A as a substrate
T1 sequence (P30305 whole entry): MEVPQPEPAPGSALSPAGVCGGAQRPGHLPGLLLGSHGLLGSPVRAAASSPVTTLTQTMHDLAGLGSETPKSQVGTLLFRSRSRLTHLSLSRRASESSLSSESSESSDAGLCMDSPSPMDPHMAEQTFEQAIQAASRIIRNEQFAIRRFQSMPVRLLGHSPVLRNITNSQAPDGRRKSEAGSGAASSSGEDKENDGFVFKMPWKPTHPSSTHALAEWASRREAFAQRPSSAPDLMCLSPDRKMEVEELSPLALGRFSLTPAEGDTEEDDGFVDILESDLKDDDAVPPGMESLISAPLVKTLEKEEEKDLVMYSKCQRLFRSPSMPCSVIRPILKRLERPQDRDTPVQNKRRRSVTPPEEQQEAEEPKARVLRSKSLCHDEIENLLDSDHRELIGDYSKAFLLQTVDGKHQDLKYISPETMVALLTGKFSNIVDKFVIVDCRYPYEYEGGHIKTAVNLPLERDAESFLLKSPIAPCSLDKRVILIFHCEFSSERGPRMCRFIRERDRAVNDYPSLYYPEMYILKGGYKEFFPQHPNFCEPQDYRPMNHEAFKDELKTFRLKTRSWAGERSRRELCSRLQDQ
Method in brief: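 Cdc25B IC50 with Cdk2-pTpY/CycA protein substrate at 300 nM; eight inhibitor concentrations; time-dependent assays; 1 mg/mL BSA carrier added only after TCA quench, not during reaction.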

[2] = biological target: T1, M-phase inducer phosphatase 2; assay: Eight point inhibitory concentration against Cell division cycle 25B was determined
Method in brief: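 Cdc25B activity read by UV-vis at 477 nm as product formed from 3-O-methylfluorescein phosphate (mFP) at 50 μM (~5 × Km), time-dependent, initial-velocity conditions (2–5% turnover); eight inhibitor concentrations, IC50 fitted to eq 1. Each reaction compared with a simultaneous no-inhibitor control; selected compounds run in duplicate.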

[3] = biological target: T1, M-phase inducer phosphatase 2; assay: Inhibitory concentration of compound against mutant WT of Cdc25B phosphatase was determined
Method in brief: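 Cdc25B catalytic domain constructs (wild-type, site-directed point mutants, truncated); activity with 3-O-methylfluorescein phosphate at 50 μM (~5 × Km), product read at 477 nm by UV-vis under initial velocity (2–5% turnover); eight inhibitor concentrations, IC50 fitted; values are mean of two determinations.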

[4] = biological target: T1, M-phase inducer phosphatase 2; assay: Inhibitory concentration of compound against mutant E478Q of Cell division cycle 25B was determined
Method in brief: (§1)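 Cdc25B catalytic-domain point mutants, a truncated form and wild type were assayed with 3-O-methylfluorescein phosphate as substrate, monitored at 477 nm under initial velocity conditions. Values are the mean of two separate determinations.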

[5] = biological target: T1, M-phase inducer phosphatase 2; assay: Inhibitory concentration of compound against mutant F475A of Cell division cycle 25B was determined; method in brief: as §1
[6] = biological target: T2, M-phase inducer phosphatase 3 (Homo sapiens, UniProt P30307); assay: Eight point inhibitory concentration against […] was determined
T2 sequence (P30307 whole entry): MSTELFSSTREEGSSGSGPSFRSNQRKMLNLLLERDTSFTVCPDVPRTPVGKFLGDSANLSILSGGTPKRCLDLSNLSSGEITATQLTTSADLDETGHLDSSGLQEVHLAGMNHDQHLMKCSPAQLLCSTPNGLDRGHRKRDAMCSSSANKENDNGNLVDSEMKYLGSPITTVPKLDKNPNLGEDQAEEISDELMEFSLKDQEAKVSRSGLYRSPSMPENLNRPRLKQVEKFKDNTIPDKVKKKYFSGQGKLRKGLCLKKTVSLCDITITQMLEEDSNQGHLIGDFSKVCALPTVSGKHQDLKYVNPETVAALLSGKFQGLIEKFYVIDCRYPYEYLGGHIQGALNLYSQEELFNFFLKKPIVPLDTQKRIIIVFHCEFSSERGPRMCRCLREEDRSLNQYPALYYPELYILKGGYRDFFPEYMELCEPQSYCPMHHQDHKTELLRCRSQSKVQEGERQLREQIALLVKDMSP
Method in brief: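 Phosphatase activity measured with 3-O-methylfluorescein phosphate at 50 μM (~5 × Km), product formation followed at 477 nm by UV-vis under initial velocity conditions (2–5% turnover) in time-dependent assays. Eight inhibitor concentrations were used, and IC50 was obtained by fitting to a dose–response equation.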

[7] = biological target: T1, M-phase inducer phosphatase 2; assay: Inhibitory concentration of compound against mutant E474Q of Cell division cycle 25B was determined; method in brief: as §1
[8] = biological target: T1, M-phase inducer phosphatase 2; assay: Inhibitory concentration of compound against mutant M531A of Cell division cycle 25B was determined; method in brief: as §1

SMILES: O=C1CC(=O)C(=O)C(c2c[nH]c3ccccc23)C1=O [2,5-Dihydroxy-3-(1H-indol-3-yl)-[1,4]benzoquinone]
- IC50 [1]: > 50 µM
- IC50 [2]: 18 µM
- IC50 [3]: 18 µM

SMILES: CC(C)=CCc1cccc2c(C3C(=O)C(=O)CC(=O)C3=O)c[nH]c12 [2,5-Dihydroxy-3-[7-(3-methyl-but-2-enyl)-1H-indol-3-yl]-[1,4]benzoquinone]
- IC50 [4]: 6.5 µM
- IC50 [5]: > 50 µM
- IC50 [6]: 15 µM
- IC50 [7]: > 50 µM
- IC50 [8]: 6.5 µM
